Results reported in ChEMBL document CHEMBL3351391, “Bioactive dihydronaphthoquinone derivatives from Fusarium solani” (J Nat Prod, 2014).
Calls of active or inactive are those of the source. The rule behind the calls is not given here.

What was measured:
HeLa [1] = experiment: Induction of ROS generation in human HeLa cells at 10 to 60 uM after 3 hrs by CM-H2DCFDA dye based assay; format: functional, cell-based
[2] = Cytotoxicity against human HuH7 cells after 48 hrs by WST8 assay; format: functional, cell-based; conditions: Huh-7, 48 h
Outline: (§1)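 WST-8 viability after 48 h exposure to a concentration series. Plating was 1 × 10^4 or 5 × 10^3 cells per well. HeLa and HuH-7 were grown in DMEM and HCT116 in RPMI 1640, each with 10% FBS. HUVEC were grown in endothelial cell growth medium. Kit reagent was added for 30–180 min at 37 °C, then absorbance was read at 450 nm. Doxorubicin was the positive control.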

HUVEC = experiment: Cytotoxicity against HUVEC cells after 48 hrs by WST8 assay; format: functional, cell-based; conditions: Homo sapiens; outline: as §1
HeLa [3] = experiment: Cytotoxicity against human HeLa cells after 48 hrs by WST8 assay; format: functional, cell-based; outline: as §1
[4] = Cytotoxicity against human HCT116 cells after 48 hrs by WST8 assay; format: functional, cell-based; conditions: HCT-116, 48 h; outline: as §1
HeLa [5] = experiment: Induction of apoptosis in human HeLa cells assessed as DNA fragmentation at 0.2 uM after 48 hrs by TUNEL assay; format: functional, cell-based
Outline: (§2)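 HeLa cells were plated at 2.5 × 10^4 per chamber-slide well and exposed for 48 h at 37 °C. Doses were 4.0 μM test agent or 0.2 μM doxorubicin (positive control). DNA fragmentation was detected by TUNEL (ApopTag Red) under fluorescence microscopy. Apoptotic cells were counted among ≥200 cells per condition, as mean ± SD of three independent experiments.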

HeLa [6] = experiment: Cytotoxicity against human HeLa cells assessed as reduction in cell viability in presence of 10 mM NAC after 48 hrs by WST8 assay; format: functional, cell-based
Outline: (§3)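 HeLa cells were exposed to 0–30 μM agent for 48 h, with or without 10 mM N-acetylcysteine as ROS scavenger. Viability was then read by WST-8 (tetrazolium reduction, absorbance 450 nm). Data are mean ± SD, n = 3.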

HeLa [7] = experiment: Induction of apoptosis in human HeLa cells assessed as DNA fragmentation at 4 uM after 48 hrs by TUNEL assay; format: functional, cell-based; outline: as §2
HeLa [8] = experiment: Cytotoxicity against human HeLa cells assessed as reduction in cell viability at 10 to 30 uM in presence of 10 mM NAC after 48 hrs by WST8 assay; format: functional, cell-based; outline: as §3
HeLa [9] = experiment: Induction of cell death in human HeLa cells at 10 uM after 1 hr
HeLa [10] = experiment: Induction of ROS generation in human HeLa cells at 1 uM after 3 hrs by CM-H2DCFDA dye based assay; format: functional, cell-based
Outline: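 HeLa cells were treated with agent over 0–10 μM; the methods give 1 h and the figure legend gives 3 h. Cells were then loaded with 10 μM CM-H2DCFDA for 20 min at 37 °C and washed. DCF fluorescence was read on a plate reader at ex 490/em 535 nm, n = 3.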

Row | Compound | Activity (HeLa [1]) | IC50 [2] [µM] | IC50 (HUVEC) [µM] | IC50 (HeLa [3]) [µM] | IC50 [4] [µM] | Activity (HeLa [5]) | Activity (HeLa [6]) | Activity (HeLa [7]) | Activity (HeLa [8]) | Activity (HeLa [9]) | Activity (HeLa [10])
1 | CC1=CC(=O)c2ccccc2C1=O | Active | – | – | – | – | – | – | – | – | – | –
2 | COc1cccc2c1C(=O)c1c(O)c3c(c(O)c1C2=O)C[C@@](O)(C(=O)CO)C[C@@H]3O[C@H]1C[C@H](N)[C@H](O)[C@H](C)O1 [DOXORUBICIN] | – | 0.22 | 0.4 | 0.22 | 0.25 | Active | – | – | – | – | –
3 | CC(=O)Cc1c(C)c(O)c2c(c1O)C(=O)CCC2O (stereo unspecified) | – | > 30 | 5.8 | > 30 | > 30 | – | – | – | – | – | –
4 | CC/C(=C(\c1ccccc1)c1ccc(OCCN(C)C)cc1)c1ccccc1 | – | – | – | – | – | – | Active | – | – | – | –
5 | CC(=O)Cc1c(C)c(O)c2c(c1O)C(=O)CCC2=O | – | 1.9 | 1.8 | 4 | 1.1 | – | – | Active | inactive | Active | Active
6 | COc1cc(O)c2c(c1O)[C@H](O)[C@@H]1C[C@](C)(O)OC[C@@H]1C2=O | – | 27 | 13.1 | > 30 | > 30 | – | – | – | – | – | –
7 | COc1cc(O)c2c(c1O)C(=O)[C@@H](CC(C)=O)[C@H](C)C2=O | – | 10.8 | 7.7 | 7.9 | 15.4 | – | – | – | – | – | –
8 | COC1=CC(=O)c2c(O)c(C)c(CC(C)=O)c(O)c2C1=O [JAVANICIN] | – | 6.7 | 2.3 | 9 | 5.5 | – | – | – | – | – | –
